Test results published in ChEMBL document CHEMBL2176949 (J Med Chem, 2012).

Tests used:
[1] = molecular target: T1, Neuronal acetylcholine receptor; alpha3/beta4 (Homo sapiens, UniProt P30926+P32297); assay: Displacement of [3H]epibatidine from human alpha3beta4 nAChR expressed in human SH-SY5Y cells; format: cell-based
Summary of the method: (§1)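 Binding to membranes from the cell lines: homogenised in PBS pH 7.4, spun at 40000g for 20 min at 4 °C, then incubated 2 h on ice in PBS with competitor (0.001 nM to 100 μM) and radioligand. Filters washed in ice-cold PBS and counted by scintillation. IC50 from nonlinear regression; Ki by Cheng-Prusoff. Minimum of three assays, ± SEM.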

[2] = molecular target: Neuronal acetylcholine receptor subunit alpha-7 (Homo sapiens, UniProt P36544); assay: Displacement of [3H]epibatidine from human alpha7 nAChR expressed in human HEK/RIC3 cells; format: cell-based; summary of the method: as §1
Neuronal acetylcholine receptor subunit alpha-7, sequence (P36544 whole entry): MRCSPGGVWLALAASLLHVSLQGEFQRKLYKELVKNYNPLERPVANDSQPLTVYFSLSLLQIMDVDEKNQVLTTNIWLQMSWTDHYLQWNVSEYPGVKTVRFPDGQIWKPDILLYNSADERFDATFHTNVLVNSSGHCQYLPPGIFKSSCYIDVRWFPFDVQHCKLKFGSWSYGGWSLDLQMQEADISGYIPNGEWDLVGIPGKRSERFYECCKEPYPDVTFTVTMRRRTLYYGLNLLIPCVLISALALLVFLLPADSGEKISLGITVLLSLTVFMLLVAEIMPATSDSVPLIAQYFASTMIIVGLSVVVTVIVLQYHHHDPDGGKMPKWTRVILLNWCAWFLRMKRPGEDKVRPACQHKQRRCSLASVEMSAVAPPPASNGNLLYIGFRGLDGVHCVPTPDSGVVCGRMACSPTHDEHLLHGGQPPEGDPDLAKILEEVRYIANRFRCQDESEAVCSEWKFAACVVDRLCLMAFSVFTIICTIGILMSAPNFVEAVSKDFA

[3] = molecular target: T2, Neuronal acetylcholine receptor; alpha4/beta2 (Homo sapiens, UniProt P17787+P43681); assay: Displacement of [3H]nicotine from human alpha4beta2 nAChR expressed in human SH-EP1 cells; format: cell-based; summary of the method: as §1
T2 sequence (P17787 whole entry): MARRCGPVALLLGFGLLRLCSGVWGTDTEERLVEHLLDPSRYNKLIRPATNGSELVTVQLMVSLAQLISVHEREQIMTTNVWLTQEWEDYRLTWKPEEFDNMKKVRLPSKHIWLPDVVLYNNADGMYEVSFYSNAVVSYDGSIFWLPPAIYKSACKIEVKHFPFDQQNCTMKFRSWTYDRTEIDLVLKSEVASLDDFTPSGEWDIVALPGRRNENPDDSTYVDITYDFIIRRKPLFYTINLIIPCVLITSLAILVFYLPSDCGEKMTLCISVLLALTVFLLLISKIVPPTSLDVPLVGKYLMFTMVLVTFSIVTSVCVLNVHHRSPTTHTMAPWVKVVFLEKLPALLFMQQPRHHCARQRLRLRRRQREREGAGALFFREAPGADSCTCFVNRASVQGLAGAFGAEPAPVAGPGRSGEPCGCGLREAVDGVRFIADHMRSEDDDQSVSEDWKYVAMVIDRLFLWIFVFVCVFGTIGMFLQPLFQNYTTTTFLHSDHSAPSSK
T2 sequence (P43681 whole entry): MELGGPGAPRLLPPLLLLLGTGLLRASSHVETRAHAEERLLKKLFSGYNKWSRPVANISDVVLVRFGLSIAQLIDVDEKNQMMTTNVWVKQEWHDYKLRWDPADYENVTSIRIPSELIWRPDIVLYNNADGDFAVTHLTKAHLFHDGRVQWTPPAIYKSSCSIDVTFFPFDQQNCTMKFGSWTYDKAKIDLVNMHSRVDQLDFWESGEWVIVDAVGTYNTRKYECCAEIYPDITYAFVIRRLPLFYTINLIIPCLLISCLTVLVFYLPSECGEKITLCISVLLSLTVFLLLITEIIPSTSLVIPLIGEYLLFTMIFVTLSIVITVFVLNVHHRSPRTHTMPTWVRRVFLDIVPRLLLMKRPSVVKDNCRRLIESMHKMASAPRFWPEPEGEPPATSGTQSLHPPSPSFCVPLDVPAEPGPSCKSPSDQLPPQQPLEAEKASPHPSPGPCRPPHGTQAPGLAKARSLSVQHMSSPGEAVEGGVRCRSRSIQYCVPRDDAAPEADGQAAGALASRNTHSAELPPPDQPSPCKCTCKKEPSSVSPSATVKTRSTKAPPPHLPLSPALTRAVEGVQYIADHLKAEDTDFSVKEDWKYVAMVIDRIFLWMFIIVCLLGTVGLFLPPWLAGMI

[4] = molecular target: T1, Neuronal acetylcholine receptor; alpha3/beta4; assay: Agonist activity at human alpha3beta4 nAChR expressed in human SH-SY5Y cells assessed as increase in calcium flux by FLIPR; format: functional, cell-based
[5] = molecular target: T1, Neuronal acetylcholine receptor; alpha3/beta4; assay: Agonist activity at human alpha3beta4 nAChR expressed in human SH-SY5Y cells assessed as increase in calcium flux by FLIPR relative to 10 uM nicotine; format: functional, cell-based
[6] = molecular target: T2, Neuronal acetylcholine receptor; alpha4/beta2; assay: Agonist activity at human alpha4beta2 nAChR low sensitivity form expressed in human SH-EP1 cells assessed as increase in calcium flux by FLIPR; format: functional, cell-based
[7] = molecular target: T2, Neuronal acetylcholine receptor; alpha4/beta2; assay: Agonist activity at human alpha4beta2 nAChR low sensitivity form expressed in human SH-EP1 cells assessed as increase in calcium flux by FLIPR relative to 10 uM nicotine; format: functional, cell-based
[8] = molecular target: T2, Neuronal acetylcholine receptor; alpha4/beta2; assay: Agonist activity at human alpha4beta2 nAChR high sensitivity form expressed in human SH-EP1 cells assessed as increase in calcium flux by FLIPR; format: functional, cell-based
[9] = molecular target: T2, Neuronal acetylcholine receptor; alpha4/beta2; assay: Agonist activity at human alpha4beta2 nAChR high sensitivity form expressed in human SH-EP1 cells assessed as increase in calcium flux by FLIPR relative to 10 uM nicotine; format: functional, cell-based

T1 sequence (P30926 whole entry): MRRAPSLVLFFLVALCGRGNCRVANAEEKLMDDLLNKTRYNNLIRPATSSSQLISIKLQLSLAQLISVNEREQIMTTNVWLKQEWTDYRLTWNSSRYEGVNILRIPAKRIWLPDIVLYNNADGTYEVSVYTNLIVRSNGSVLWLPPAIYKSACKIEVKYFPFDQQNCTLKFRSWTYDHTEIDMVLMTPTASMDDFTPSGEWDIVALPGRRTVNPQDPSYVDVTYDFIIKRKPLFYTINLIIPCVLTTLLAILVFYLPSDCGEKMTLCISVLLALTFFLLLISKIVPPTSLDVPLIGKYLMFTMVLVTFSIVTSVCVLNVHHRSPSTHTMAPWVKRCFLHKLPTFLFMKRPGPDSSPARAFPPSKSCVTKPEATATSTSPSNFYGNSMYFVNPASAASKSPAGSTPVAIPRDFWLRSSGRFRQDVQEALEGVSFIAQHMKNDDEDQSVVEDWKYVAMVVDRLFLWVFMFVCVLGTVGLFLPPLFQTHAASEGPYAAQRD
T1 sequence (P32297 whole entry): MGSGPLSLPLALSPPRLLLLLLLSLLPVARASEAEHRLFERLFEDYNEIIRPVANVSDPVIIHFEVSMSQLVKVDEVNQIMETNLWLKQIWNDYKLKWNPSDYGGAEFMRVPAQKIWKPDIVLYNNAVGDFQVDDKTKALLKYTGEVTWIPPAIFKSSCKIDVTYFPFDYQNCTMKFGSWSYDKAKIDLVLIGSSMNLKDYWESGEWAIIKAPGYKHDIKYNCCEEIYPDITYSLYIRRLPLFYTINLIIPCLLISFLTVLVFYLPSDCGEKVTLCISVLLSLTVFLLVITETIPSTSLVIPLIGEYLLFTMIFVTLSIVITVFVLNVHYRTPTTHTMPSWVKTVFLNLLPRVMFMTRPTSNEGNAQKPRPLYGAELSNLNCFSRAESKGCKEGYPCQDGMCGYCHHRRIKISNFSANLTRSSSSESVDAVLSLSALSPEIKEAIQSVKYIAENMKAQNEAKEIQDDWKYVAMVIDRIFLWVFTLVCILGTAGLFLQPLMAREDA

SMILES | Ki [1] [nM] | Ki [2] [nM] | Ki [3] [nM] | EC50 [4] [nM] | %max [5] [%] | EC50 [6] [nM] | %max [7] [%] | EC50 [8] [nM] | %max [9] [%]
c1cncc(N2CC3CNCC(C3)C2)c1 | 6.6 | 1.6 | 0.1 |  |  |  |  |  | 
Clc1ccccc1Oc1cncc(C2=CC3CNCC(C2)C3)c1 (stereo not drawn) | 26 | 39 | 0.9 |  |  |  |  |  | 
Clc1ccc(C2=CC3CNCC(C2)C3)nn1 (stereo not drawn) | 73 | 77 | 0.4 | 149 | 135 | 595 | 160 | 80 | 118
Fc1ccc(Oc2cncc(C3=CC4CNCC(C3)C4)c2)cc1 (stereo not drawn) | 31 | 7.2 | 0.6 |  |  |  |  |  | 
Cc1ccc(C2=CC3CNCC(C2)C3)cn1 (stereo not drawn) | 25 | 80 | 0.3 | 93 | 149 | 79 | 112 | 75 | 107
Clc1ccc(C2=CC3CNCC(C2)C3)cn1 (stereo not drawn) | 6.2 | 39 | 0.4 | 16 | 141 | 35 | 152 | 54 | 98
Fc1ccc(C2=CC3CNCC(C2)C3)cn1 (stereo not drawn) | 28 | 20 | 0.4 | 99 | 140 | 85 | 136 | 85 | 104
N#Cc1cncc(C2=C[C@@H]3CNC[C@H](C2)C3)c1 | 17 | 79 | 0.3 | 447 | 144 | 343 | 89 | 107 | 92
N#Cc1ccncc1C1=CC2CNCC(C1)C2 (stereo not drawn) | 103 | 330 | 2.8 | 166 | 130 | > 10000 | 27 | 3250 | 55
N#Cc1cncc(C2=C[C@H]3CNC[C@@H](C2)C3)c1 | 15 | 73 | 0.3 | 355 | 136 | 4190 | 88 | 256 | 95
CN1CC2C=C(c3cncc(F)c3)CC(C2)C1 (stereo not drawn) | 1640 | 1010 | 13 |  |  |  |  |  | 
CN1CC2C=C(c3cnccc3Cl)CC(C2)C1 (stereo not drawn) | 7230 | 1420 | 1160 |  |  |  |  |  | 
CN1CC2C=C(c3ccc(F)nc3)CC(C2)C1 (stereo not drawn) | 1300 | 1300 | 18 | > 10000 | 25 | > 10000 | 9.4 | > 10000 | 22
CN1CC2C=C(c3cnccc3C#N)CC(C2)C1 (stereo not drawn) |  | 4850 | 3420 |  |  |  |  |  | 
COc1cccc(Oc2cncc(C3=CC4CNCC(C3)C4)c2)c1 (stereo not drawn) | 15 | 13 | 0.9 |  |  |  |  |  | 
CNCC/C=C/c1cccnc1 [RIVANICLINE] | 5400 | 8000 | 26 |  |  |  |  |  | 
Fc1cncc(C2=CC3CNCC(C2)C3)c1 (stereo not drawn) | 39 | 3.6 | 0.3 |  |  |  |  |  | 
CN1CC2C=C(c3cncc(C#N)c3)CC(C2)C1 (stereo not drawn) | 4500 | > 10000 | 24 |  |  |  |  |  | 
Clc1ccncc1C1=CC2CNCC(C1)C2 (stereo not drawn) | 128 | 33 | 3 | 377 | 105 | > 10000 | 12.8 | 2000 | 46
CN1CC2C=C(c3cncc(OCc4ccccc4)c3)CC(C2)C1 (stereo not drawn) | 711 | 4540 | 1.7 |  |  |  |  |  | 
Fc1cncc(C2=C[C@@H]3CNC[C@H](C2)C3)c1 | 5.4 | 1.6 | 0.2 | 111 | 153 | 36 | 120 | 34 | 112
Clc1ccc(Oc2cncc(C3=CC4CNCC(C3)C4)c2)cc1 (stereo not drawn) | 40 | 23 | 1.9 |  |  |  |  |  | 
N#Cc1cncc(C2=CC3CNCC(C2)C3)c1 (stereo not drawn) | 47 | 160 | 0.6 |  |  |  |  |  | 
